# ChEMBL document CHEMBL1136717, “Trypanocidal activity of conformationally restricted pentamidine congeners” (J Med Chem, 2003)
# Activity calls are given as the source filed them. The rule behind the calls is not given here.
# Assays:
# [1] = system: Trypanosoma brucei; experiment: In vitro inhibitory concentration against mice infected with Trypanosoma brucei rhodesiense (KETRI 243).; type: functional, organism-based
# [2] = system: Trypanosoma brucei rhodesiense; experiment: In vitro inhibitory concentration against mouse infected with Trypanosoma brucei rhodesiense (KETRI 269)
# [3] = system: Trypanosoma brucei; experiment: In vitro inhibitory concentration against mice infected with Trypanosoma brucei pentamidine-sensitive strain (EATRO Lab 110).; type: functional, organism-based
# [4] = system: Nucleic Acid; experiment: DNA binding affinity using poly(dA-dT).; type: nucleic-acid assay
# In short: (§1)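 Thermal denaturation of calf thymus DNA or poly(dA-dT) at a 1:5 compound to base pair ratio. Binding affinity is reported as ΔTm, the shift in the midpoint (Tm) of the melting curve.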
# [5] = system: Calf thymus DNA; experiment: DNA binding affinity using calf thymus DNA.; type: nucleic-acid assay; conditions: Bos taurus; in short: as §1
# [6] = system: Trypanosoma brucei; experiment: In vitro inhibitory concentration against mouse infected with Trypanosoma brucei rhodesiense (kETRI 243As-10-3); type: functional, organism-based
# [7] = system: Trypanosoma brucei; experiment: Mean survival dose (1.0 mg/kg) after intraperitoneal administration once a day for 3 days in mouse infected with Trypanosoma brucei (EATRO Lab 110); type: functional
# In short: (§2)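 Female Swiss-Webster mice (20 g) infected ip with 2.5×10^5 trypanosomes from rat blood; treatment began 24 h later. Drug dissolved in distilled water, given ip once daily for 3 days, three mice per dose. Tail blood smears checked weekly. MSD is the mean survival of mice dying of infection, excluding cures. Cure means survival >30 days beyond the last control death with a clear smear.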
# [8] = system: Trypanosoma brucei; experiment: Mean survival dose (5.0 mg/kg) after intraperitoneal administration once a day for 3 days in mouse infected with Trypanosoma brucei (EATRO Lab 110); type: functional; in short: as §2
# [9] = system: Mus musculus; experiment: Ratio of number of cured to that of total after intraperitoneal administration (25 mg/kg) once a day for 3 days in mouse infected with Trypanosoma brucei (EATRO Lab 110); (3/3 of animals were cured); type: functional, organism-based
# [10] = system: Trypanosoma brucei; experiment: Mean survival dose (2.5 mg/kg) after intraperitoneal administration once a day for 3 days in mouse infected with Trypanosoma brucei (EATRO Lab 110); type: functional; in short: as §2
# [11] = system: Mus musculus; experiment: Ratio of number of cured to that of total after intraperitoneal administration (2.5 mg/kg) once a day for 3 days in mouse infected with Trypanosoma brucei (EATRO Lab 110); (1/3 of animals were cured); type: functional, organism-based
# [12] = system: Mus musculus; experiment: Ratio of number of cured to that of total after intraperitoneal administration (1.0 mg/kg) once a day for 3 days in mouse infected with Trypanosoma brucei (EATRO Lab 110);(0/3 of animals were cured); type: functional, organism-based
# [13] = system: Mus musculus; experiment: Ratio of number of cured to that of total after intraperitoneal administration (10.0 mg/kg) once a day for 3 days in mouse infected with Trypanosoma brucei (EATRO Lab 110); (3/3 of animals were cured); type: functional, organism-based
# [14] = system: Mus musculus; experiment: Ratio of number of cured to that of total after intraperitoneal administration (5.0 mg/kg) once a day for 3 days in mouse infected with Trypanosoma brucei (EATRO Lab 110); (2/3 of animals were cured); type: functional, organism-based
# [15] = system: Mus musculus; experiment: Ratio of number of cured to that of total after intraperitoneal administration (2.5 mg/kg) once a day for 3 days in mouse infected with Trypanosoma brucei (EATRO Lab 110); (3/3 of animals were cured); type: functional, organism-based
# [16] = system: Mus musculus; experiment: Ratio of number of cured to that of total after intraperitoneal administration (25 mg/kg) once a day for 3 days in mouse infected with Trypanosoma brucei (EATRO Lab 110); (0/3 of animals were cured); type: functional, organism-based
# [17] = system: Mus musculus; experiment: Ratio of number of cured to that of total after intraperitoneal administration (1.0 mg/kg) once a day for 3 days in mouse infected with Trypanosoma brucei (EATRO Lab 110); (0/3 of animals were cured); type: functional, organism-based
# [18] = system: Mus musculus; experiment: Ratio of number of cured to that of total after intraperitoneal administration (5.0 mg/kg) once a day for 3 days in mouse infected with Trypanosoma brucei (EATRO Lab 110); (3/3 of animals were cured); type: functional, organism-based
# [19] = system: Trypanosoma brucei; experiment: Mean survival dose (25.0 mg/kg) after intraperitoneal administration once a day for 3 days in mouse infected with Trypanosoma brucei (EATRO Lab 110); Compound was toxic.; type: functional; in short: as §2
# [20] = system: Trypanosoma brucei; experiment: Mean survival dose (10.0 mg/kg) after intraperitoneal administration once a day for 3 days in mouse infected with Trypanosoma brucei (EATRO Lab 110); type: functional; in short: as §2
# [21] = system: Mus musculus; experiment: Ratio of number of cured to that of total after intraperitoneal administration (25 mg/kg) once a day for 3 days in mouse infected with Trypanosoma brucei (EATRO Lab 110);(3/3 of animals were cured); type: functional, organism-based
# [22] = system: Mus musculus; experiment: Ratio of number of cured to that of total after intraperitoneal administration (2.5 mg/kg) once a day for 3 days in mouse infected with Trypanosoma brucei (EATRO Lab 110); (0/3 of animals were cured); type: functional, organism-based
# [23] = system: Mus musculus; experiment: Ratio of number of cured to that of total after intraperitoneal administration (10.0 mg/kg) once a day for 3 days in mouse infected with Trypanosoma brucei (EATRO Lab 110); (1/3 of animals were cured); type: functional, organism-based
# [24] = system: Mus musculus; experiment: Ratio of number of cured to that of total after intraperitoneal administration (5.0 mg/kg) once a day for 3 days in mouse infected with Trypanosoma brucei (EATRO Lab 110); (0/3 of animals were cured); type: functional, organism-based
SMILES,IC50 [1],IC50 [2],IC50 [3],DNA binding [4],DNA binding [5],IC50 [6],also measured
c1cc(C2=NCCN2)ccc1CC1CCCN(c2ccc(C3=NCCN3)cc2)C1 (stereo not given),0.085 µM,0.015 µM,0.086 µM,14.1 °C,9.9 °C,0.079 µM,
N=C(N)c1ccc(N2CCCN(c3ccc(C(=N)N)cc3)CC2)cc1,0.00271 µM,0.0071 µM,0.00215 µM,23.1 °C,15 °C,0.0033 µM,MSD [7]: 8.3 days; MSD [8]: 12 days; Ratio [9]: Active; MSD [10]: 16.5 days; Ratio [11]: Partially active; Ratio [12]: inactive; Ratio [13]: Active; Ratio [14]: Partially active
c1cc(N2CCN(c3ccc(C4=NCCN4)cc3)CC2)ccc1C1=NCCN1,0.0135 µM,0.013 µM,0.0185 µM,19.4 °C,15 °C,0.1 µM,Ratio [15]: Active; MSD [7]: 10.3 days; Ratio [16]: inactive; Ratio [17]: inactive; Ratio [18]: Active; Ratio [13]: Active; MSD [19]: 19.7 days
N=C(N)c1ccc(OCCCCCOc2ccc(C(=N)N)cc2)cc1 [PENTAMIDINE],0.0031 µM,0.0032 µM,0.0008 µM,20.6 °C,11.1 °C,0.005 µM,
c1cc(N2CCCN(c3ccc(C4=NCCN4)cc3)CC2)ccc1C1=NCCN1,0.052 µM,0.155 µM,0.0275 µM,24 °C,15 °C,0.023 µM,MSD [20]: 14 days; MSD [7]: 4.7 days; MSD [8]: 7.7 days; Ratio [21]: Active; Ratio [22]: inactive; Ratio [17]: inactive; MSD [10]: 4.3 days; Ratio [23]: Partially active; Ratio [24]: inactive
C(=C1CCN(Cc2ccc(C3=NCCN3)cc2)CC1)c1ccc(C2=NCCN2)cc1,0.465 µM,0.265 µM,0.54 µM,19.4 °C,17 °C,0.09 µM,
C(=C1\CCCN(c2ccc(C3=NCCN3)cc2)C1)/c1ccc(C2=NCCN2)cc1,0.084 µM,0.088 µM,0.071 µM,15.5 °C,12 °C,0.084 µM,
N=C(NCCO)c1ccc(N2CCCN(c3ccc(/C(N)=N/CCO)cc3)CC2)cc1,> 1 µM,,> 1 µM,14.7 °C,11.1 °C,> 1 µM,
c1cc(C2=NCCN2)ccc1CC1CCN(c2ccc(C3=NCCN3)cc2)CC1,0.185 µM,0.155 µM,0.169 µM,33.9 °C,21 °C,0.088 µM,
N=C(N)c1ccc(OC[C@@H]2C[C@H]2COc2ccc(C(=N)N)cc2)cc1,0.045 µM,0.0155 µM,0.0094 µM,20.3 °C,11.1 °C,0.00017 µM,
CC(C)(C)/N=C(\N)c1ccc(N2CCCN(c3ccc(/C(N)=N/C(C)(C)C)cc3)CC2)cc1,> 1 µM,,> 1 µM,7.4 °C,4.1 °C,> 1 µM,
CC(C)/N=C(\N)c1ccc(N2CCCN(c3ccc(/C(N)=N/C(C)C)cc3)CC2)cc1,0.9 µM,,> 1 µM,20 °C,13.8 °C,0.125 µM,
N=C(N)c1ccc(NC(=O)c2cccc(C(=O)Nc3ccc(C(=N)N)cc3)n2)cc1,> 1 µM,> 1 µM,> 1 µM,15.9 °C,7.1 °C,> 1 µM,
O=C(Nc1ccc(C2=NCCN2)cc1)C1C[C@H]1C(=O)Nc1ccc(C2=NCCN2)cc1 (stereo not given in full),0.44 µM,> 1 µM,> 1 µM,9.6 °C,6 °C,0.81 µM,
CCCCNC(=N)c1ccc(N2CCCN(c3ccc(C(=N)NCCCC)cc3)CC2)cc1,0.079 µM,,0.18 µM,13.3 °C,11.8 °C,0.078 µM,
N=C(NC1CC1)c1ccc(N2CCCN(c3ccc(C(=N)NC4CC4)cc3)CC2)cc1,0.81 µM,,0.87 µM,23.6 °C,15.3 °C,0.85 µM,
